Measurements reported in ChEMBL document CHEMBL1123430, “Potential tumor- or organ-imaging agents. 26. Polyiodinated 2-substituted triacylglycerols as hepatographic agents” (J Med Chem, 1986).

Experiments:
Rattus norvegicus [1] = assay: Distribution of radioactivity of radiolabeled compound in blood of female rats 5 minutes after intravenous administration; assay type: ADME, organism-based; settings: in vivo
Rattus norvegicus [2] = assay: Distribution of radioactivity of radiolabeled compound in heart of female rats 30 minutes after intravenous administration at; assay type: ADME, organism-based; settings: in vivo, 0.5 h
Rattus norvegicus [3] = assay: Distribution of radioactivity of radiolabeled compound in blood of female rats 30 minutes after intravenous administration; assay type: ADME, organism-based; settings: in vivo, 0.5 h
Rattus norvegicus [4] = assay: Distribution of radioactivity of radiolabeled compound in heart of female rats 5 minutes after intravenous administration; assay type: ADME, organism-based; settings: in vivo
Rattus norvegicus [5] = assay: Distribution of radioactivity of radiolabeled compound in kidney of female rats 30 minutes after intravenous administration; assay type: ADME, organism-based; settings: in vivo, 0.5 h
Rattus norvegicus [6] = assay: Distribution of radioactivity of radiolabeled compound in kidney of female rats 5 minutes after intravenous administration; assay type: ADME, organism-based; settings: in vivo
Rattus norvegicus [7] = assay: Distribution of radioactivity of radiolabeled compound in liver of female rats 30 minutes after intravenous administration; assay type: ADME, organism-based; settings: in vivo, 0.5 h
Rattus norvegicus [8] = assay: Distribution of radioactivity of radiolabeled compound in liver of female rats 5 minutes after intravenous administration; assay type: ADME, organism-based; settings: in vivo
Rattus norvegicus [9] = assay: Distribution of radioactivity of radiolabeled compound in lung of female rats 30 minutes after intravenous administration; assay type: ADME, organism-based; settings: in vivo, 0.5 h
Rattus norvegicus [10] = assay: Distribution of radioactivity of radiolabeled compound in lung of female rats 5 minutes after intravenous administration; assay type: ADME, organism-based; settings: in vivo
Rattus norvegicus [11] = assay: Percentage […]/CH3OH extract of the radiolabeled compound in rat liver 30 minutes after iv administration; assay type: functional
Method in brief: (§1)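 Liver and plasma were taken at 5 or 30 min. Plasma was extracted by a modified Folch procedure, and liver was homogenized and extracted. Extracts were run on TLC in hexane/ethyl acetate (5:2) for esters or THF/hexane (1:1) for acids, with unlabeled compound as reference. Plates were cut into 1-cm strips and counted. Values are percent ± SEM, n = 3-5.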

Rattus norvegicus [12] = assay: Percentage […]/CH3OH extract of the radiolabeled compound in rat liver 5 minutes after iv administration; assay type: functional; method in brief: as §1
Rattus norvegicus [13] = assay: Percentage […]/CH3OH extract of the radiolabeled compound in rat plasma 30 minutes after iv administration; assay type: functional; method in brief: as §1
Rattus norvegicus [14] = assay: Percentage […]/CH3OH extract of the radiolabeled compound in rat plasma 5 minutes after iv administration; assay type: functional; method in brief: as §1
Rattus norvegicus [15] = assay: Percentage parent compound in rat liver 30 minutes after iv administration of the radiolabeled compound by thin-layer chromatography; assay type: functional; method in brief: as §1
Rattus norvegicus [16] = assay: Percentage parent compound in rat liver 5 minutes after iv administration of the radiolabeled compound by thin-layer chromatography; assay type: functional; method in brief: as §1
Rattus norvegicus [17] = assay: Percentage parent compound in rat plasma 30 minutes after iv administration of the radiolabeled compound by thin-layer chromatography; assay type: functional; method in brief: as §1
Rattus norvegicus [18] = assay: Percentage parent compound in rat plasma 5 minutes after iv administration of the radiolabeled compound by thin-layer chromatography; assay type: functional; method in brief: as §1
Rattus norvegicus [19] = assay: Polyacrylamide Gel Electrophoresis (PAGE) analysis of rat plasma 30 minutes after intravenous administration of radiolabeled compound in high density lipoprotein; assay type: functional, organism-based
Method in brief: (§2)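 Gels were sectioned and counted in a γ counter. Radioactivity in each band (stacking gel, LDL, HDL, albumin, below albumin) is expressed as a percentage of the total radioactivity applied to the gel, ± SEM, n = 3-5.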

Rattus norvegicus [20] = assay: Polyacrylamide Gel Electrophoresis (PAGE) analysis of rat plasma 30 min after intravenous administration of radiolabeled compound in low-density lipoprotein; assay type: functional, organism-based; method in brief: as §2
Rattus norvegicus [21] = assay: Polyacrylamide Gel Electrophoresis (PAGE) analysis of rat plasma 30 min after intravenous administration of radiolabeled compound in stacking gel; assay type: functional, organism-based; method in brief: as §2
Rattus norvegicus [22] = assay: Polyacrylamide Gel Electrophoresis (PAGE) analysis of rat plasma 5 minutes after intravenous administration of radiolabeled compound in high density lipoprotein; assay type: functional, organism-based
Method in brief: (§3)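 ¹²⁵I-labeled compound, radioiodinated by exchange in a pivalic acid melt, solubilized in normal saline with Tween 20 and given iv to adult female Sprague–Dawley rats (200–250 g), 5–30 μCi/animal, 3–4 rats per time point. Plasma was run on polyacrylamide gels. Gels were sectioned and gamma counted. Radioactivity per band (stacking gel, LDL, HDL, albumin, below albumin) is given as % of total applied; mean ± SEM, n = 3-5.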

Rattus norvegicus [23] = assay: Polyacrylamide Gel Electrophoresis (PAGE) analysis of rat plasma 5 minutes after intravenous administration of radiolabeled compound in low-density lipoprotein; assay type: functional, organism-based; method in brief: as §3
Rattus norvegicus [24] = assay: Polyacrylamide Gel Electrophoresis (PAGE) analysis of rat plasma 5 minutes after intravenous administration of radiolabeled compound in stacking gel; assay type: functional, organism-based; method in brief: as §3
Rattus norvegicus [25] = assay: Polyacrylamide Gel Electrophoresis (PAGE) analysis of rat plasma 5 min after intravenous administration of radiolabeled compound (below albumin); assay type: functional, organism-based; method in brief: as §2
Rattus norvegicus [26] = assay: Polyacrylamide Gel Electrophoresis (PAGE) analysis of rat plasma 5 min after intravenous administration of radiolabeled compound in albumin; assay type: functional, organism-based; method in brief: as §2
Rattus norvegicus [27] = assay: Polyacrylamide Gel Electrophoresis (PAGE) analysis of rat plasma 30 min after intravenous administration of radiolabeled compound (below albumin); assay type: functional, organism-based; method in brief: as §2
Rattus norvegicus [28] = assay: Polyacrylamide Gel Electrophoresis (PAGE) analysis of rat plasma 30 min after intravenous administration of radiolabeled compound in albumin; assay type: functional, organism-based; method in brief: as §2
Rattus norvegicus [29] = assay: Distribution of radioactivity of radiolabeled compound in heart of female rats 30 minutes after intravenous administration; assay type: ADME, organism-based; settings: in vivo, 0.5 h
Rattus norvegicus [30] = assay: Polyacrylamide Gel Electrophoresis (PAGE) analysis of rat plasma 30 minutes after intravenous administration of radiolabeled compound (below albumin ); assay type: functional, organism-based; method in brief: as §2
Rattus norvegicus [31] = assay: Polyacrylamide Gel Electrophoresis (PAGE) analysis of rat plasma 30 minutes after intravenous administration of radiolabeled compound concentration of stacking gel; assay type: functional, organism-based; method in brief: as §2
Rattus norvegicus [32] = assay: Polyacrylamide Gel Electrophoresis (PAGE) analysis of rat plasma 30 minutes after intravenous administration of radiolabeled compound in albumin; assay type: functional, organism-based; method in brief: as §2
Rattus norvegicus [33] = assay: Polyacrylamide Gel Electrophoresis (PAGE) analysis of rat plasma 30 minutes after intravenous administration of radiolabeled compound in low-density lipoprotein; assay type: functional, organism-based; method in brief: as §2
Rattus norvegicus [34] = assay: Polyacrylamide Gel Electrophoresis (PAGE) analysis of rat plasma 5 minutes after intravenous administration of radiolabeled compound (below albumin); assay type: functional, organism-based; method in brief: as §3
Rattus norvegicus [35] = assay: Polyacrylamide Gel Electrophoresis (PAGE) analysis of rat plasma 30 minutes after intravenous administration of radiolabeled compound (below albumin); assay type: functional, organism-based; method in brief: as §2
Rattus norvegicus [36] = assay: Polyacrylamide Gel Electrophoresis (PAGE) analysis of rat plasma 30 minutes after intravenous administration of radiolabeled compound concentration in stacking gel; assay type: functional, organism-based; method in brief: as §2
Rattus norvegicus [37] = assay: Polyacrylamide Gel Electrophoresis (PAGE) analysis of rat plasma 5 minutes after intravenous administration of radiolabeled compound (below albumin ); assay type: functional, organism-based; method in brief: as §3
Rattus norvegicus [38] = assay: Polyacrylamide Gel Electrophoresis (PAGE) analysis of rat plasma 30 minutes after intravenous administration of radiolabeled in stacking gel; assay type: functional, organism-based; method in brief: as §2
Rattus norvegicus [39] = assay: Polyacrylamide Gel Electrophoresis (PAGE) analysis of rat plasma 30 min after intravenous administration of radiolabeled compound ( below albumin); assay type: functional, organism-based; method in brief: as §2
Rattus norvegicus [40] = assay: Polyacrylamide Gel Electrophoresis (PAGE) analysis of rat plasma 30 min after intravenous administration of radiolabeled compound in low density lipoprotein; assay type: functional, organism-based; method in brief: as §2
Rattus norvegicus [41] = assay: Polyacrylamide Gel Electrophoresis (PAGE) analysis of rat plasma 5 minutes after intravenous administration of radiolabeled compound at in high density lipoprotein; assay type: functional, organism-based; method in brief: as §3
Rattus norvegicus [42] = assay: Polyacrylamide Gel Electrophoresis (PAGE) analysis of rat plasma 30 min after intravenous administration of radiolabeled compound at in high density; assay type: functional, organism-based; method in brief: as §2
Rattus norvegicus [43] = assay: Polyacrylamide Gel Electrophoresis (PAGE) analysis of rat plasma 5 min after intravenous administration of radiolabeled compound concentration of albumin; assay type: functional, organism-based; method in brief: as §2

| Compound | Dose (Rattus norvegicus [1]) [%] | Dose (Rattus norvegicus [3]) [%] | Dose (Rattus norvegicus [4]) [%] | Dose (Rattus norvegicus [5]) [%] | Dose (Rattus norvegicus [6]) [%] | Dose (Rattus norvegicus [7]) [%] | Dose (Rattus norvegicus [8]) [%] | Dose (Rattus norvegicus [9]) [%] | Dose (Rattus norvegicus [10]) [%] | Activity (Rattus norvegicus [11]) [%] | Activity (Rattus norvegicus [12]) [%] | Activity (Rattus norvegicus [13]) [%] | Activity (Rattus norvegicus [14]) [%] | Concentration (Rattus norvegicus [19]) [%] | Concentration (Rattus norvegicus [22]) | Concentration (Rattus norvegicus [23]) [%] | Concentration (Rattus norvegicus [24]) [%] | Concentration (Rattus norvegicus [26]) | Concentration (Rattus norvegicus [28]) | Dose (Rattus norvegicus [29]) [%] | further results |
| --- | --- | --- | --- | --- | --- | --- | --- | --- | --- | --- | --- | --- | --- | --- | --- | --- | --- | --- | --- | --- | --- |
| CCCCCCCCCCCCCCCC(=O)OCC(COC(=O)CCCCCCCCCCCCCCC)OC(=O)CCCCCCCCCCCCCCCCc1c(I)cc(I)c(N)c1I | 2.5 | 1.42 | 0.49 | 1.29 | 0.42 | 5.97 | 4.07 | 1.72 | 3.16 | 47.2 | 44.3 | 71.3 | 83.8 | 27 | 48.1 | 12.6 | 4.6 | 32.1 | 44.6 | – | Dose (Rattus norvegicus [2]): 0.74%; Activity (Rattus norvegicus [15]): 40.8%; Activity (Rattus norvegicus [16]): 24%; Activity (Rattus norvegicus [17]): 23.8%; Activity (Rattus norvegicus [18]): 32.6%; Concentration (Rattus norvegicus [20]): 8.6; Concentration (Rattus norvegicus [21]): 10.9; Concentration (Rattus norvegicus [25]): 2.7; Concentration (Rattus norvegicus [27]): 9 |
| Nc1c(I)cc(I)c(CCCCCCCCCCCCCCCCC(=O)O)c1I | 2.25 | 1.23 | 1.06 | 1.01 | 0.48 | 4.37 | 6.3 | 0.84 | 1.11 | – | – | – | – | 18.5 | 26.6 | 4.7 | 5.2 | 60 | – | 1.01 | Concentration (Rattus norvegicus [30]): 10%; Concentration (Rattus norvegicus [31]): 7.6; Concentration (Rattus norvegicus [32]): 60.6; Concentration (Rattus norvegicus [33]): 3.2%; Concentration (Rattus norvegicus [34]): 3.5 |
| CCCCCCCCCCCCCCCC(=O)OCC(COC(=O)CCCCCCCCCCCCCCC)OC(=O)Cc1c(I)cc(I)c(N)c1I | 6.23 | 6.5 | 0.63 | 0.87 | 0.93 | 4 | 2.96 | 1.34 | 1.41 | 83.1 | 91.2 | 81.5 | 89.4 | 53.4 | 50.5 | 34 | 9 | 3.3 | 1.9 | 0.68 | Activity (Rattus norvegicus [15]): 89%; Activity (Rattus norvegicus [16]): 91.7%; Activity (Rattus norvegicus [17]): 91.9%; Activity (Rattus norvegicus [18]): 97.7%; Concentration (Rattus norvegicus [35]): 0.5; Concentration (Rattus norvegicus [36]): 3%; Concentration (Rattus norvegicus [33]): 41.2%; Concentration (Rattus norvegicus [37]): 3.2 |
| Nc1c(I)cc(I)c(CCC(=O)O)c1I | 2.52 | 1.15 | 4 | 1.54 | 2.44 | 0.77 | 1.08 | 0.45 | 1.02 | – | – | – | – | – | – | 2.4 | 4.6 | – | 51.5 | 4.14 | Concentration (Rattus norvegicus [38]): 11; Concentration (Rattus norvegicus [39]): 10.8; Concentration (Rattus norvegicus [40]): 6.9; Concentration (Rattus norvegicus [37]): 4.1; Concentration (Rattus norvegicus [41]): 5.3%; Concentration (Rattus norvegicus [42]): 13.3%; Concentration (Rattus norvegicus [43]): 83.6 |
